Hep lipid drop – modulators of hepatic lipid droplet formation; AID 1656; actives 0.4% (n = 240,000); inhibition, % at 6.5 µM; AML12 mouse hepatocytes, oleate lipid droplets, BODIPY imaging;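 active means lipid droplet intensity inhibited by at least 50%, with more than 500 cells counted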
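material = mouse AML12 hepatocyte cell line, fixed after treatment | also added = 100 µM oleic acid challenge | doses = compound at 6.5 µM only | schedule = overnight exposure | technique = Image-based BODIPY and DAPI two-channel analysis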
MC4R antagonist – human MC4R antagonism in cAMP assay; actives 0.48% (n = 360,000); MC4R-expressing cells, MTII-stimulated cAMP, LANCE TR-FRET; inhibition, % at 6.5 µM; P32245;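 active means inhibition above its plate's cutoff, the mean of tested wells on that plate plus 3 SD, cut at about 29% in these data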
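Material – human MC4R-expressing U2OS cells · Repeats – no replicates · Detection – TR-FRET with Eu-cAMP and labeled anti-cAMP, 671 nm · Times – compound 30 min, challenge 1 h, detection 1 h · Compound – single nominal compound dose of 6.5 µM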
MC4R barr agon – human MC4R agonism via beta-arrestin | P32245 | U2OS MC4R beta-arrestin complementation, luminescence; percent of melanotan II response, DMSO zero | activation, % at 8.9 µM | actives 0.98% (n = 360,000);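 active means activation above a per-plate cutoff, the mean activation of sample wells on that plate plus 3 SD, cut at about 8% in these data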
NTR1 agonist – agonists of human neurotensin receptor NTR1; P30989; AID 493036; NTR1-U2OS beta-arrestin-GFP spot imaging, agonist mode; actives 0.17% (n = 330,000); activation, % at 20 µM;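 active means activation at or above 40% of the spot to cytoplasm intensity ratio, with at least 20 cells analyzed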
m5-HT2A agonist – mouse HTR2A agonism via beta-arrestin recruitment. P35363. CHO-K1 mHTR2A beta-arrestin complementation, luminescence; percent of 30 µM serotonin response. activation, % at 7.6 µM. actives 0.66% (n = 360,000);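 active means activation above a run cutoff, the mean activation of all tested compounds plus 3 SD, cut at about 14% in these data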
PREPL inh – inhibits the human prolyl oligopeptidase-like enzyme; Q4J6C6; recombinant PREPL, fluorescence polarization activity-based probe; inhibition, % at 5.96 µM; actives 0.68% (n = 320,000); in the data active means inhibition above about 43%
Target sequence (Q4J6C6 whole entry, looked up): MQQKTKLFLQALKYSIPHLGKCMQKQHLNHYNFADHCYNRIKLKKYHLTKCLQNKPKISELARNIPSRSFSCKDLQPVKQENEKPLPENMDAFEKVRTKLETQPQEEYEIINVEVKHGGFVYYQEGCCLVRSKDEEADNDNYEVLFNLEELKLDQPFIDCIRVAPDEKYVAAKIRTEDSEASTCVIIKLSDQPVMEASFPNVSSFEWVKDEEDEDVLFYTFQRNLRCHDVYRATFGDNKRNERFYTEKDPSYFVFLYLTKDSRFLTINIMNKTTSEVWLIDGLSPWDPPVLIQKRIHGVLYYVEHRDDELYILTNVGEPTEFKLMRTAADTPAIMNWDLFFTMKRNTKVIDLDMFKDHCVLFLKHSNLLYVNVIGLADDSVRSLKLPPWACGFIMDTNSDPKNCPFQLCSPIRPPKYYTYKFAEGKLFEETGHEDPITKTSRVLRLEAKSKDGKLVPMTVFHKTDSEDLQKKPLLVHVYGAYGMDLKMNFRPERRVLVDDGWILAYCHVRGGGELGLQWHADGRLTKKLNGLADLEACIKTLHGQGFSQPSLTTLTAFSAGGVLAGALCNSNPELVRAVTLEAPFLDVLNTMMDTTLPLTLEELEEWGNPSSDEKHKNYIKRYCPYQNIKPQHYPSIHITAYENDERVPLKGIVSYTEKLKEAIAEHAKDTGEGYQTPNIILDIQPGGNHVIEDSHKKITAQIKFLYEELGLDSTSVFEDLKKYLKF
OPRM1 ag – counter-screen for mouse HTR2A agonists: human mu opioid receptor agonists; shares compounds with m5-HT2A agonist; U2OS OPRM1 beta-arrestin PathHunter, luminescence; DMSO 0%, DAMGO 9.3 µM 100%; activation, % at 9.3 µM; actives 5.3% (n = 2,300); AID 624380;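 active means mean activation above the mean of DMSO-only wells plus 3 SD, cut at about 0.5% in these data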
m5-HT2A ag conf – confirmation of mouse HTR2A serotonin receptor agonists; shares compounds with m5-HT2A agonist; CHO-K1 PathHunter beta-arrestin recruitment, luminescence; DMSO 0%, 30 µM serotonin 100%; activation, % at 7.6 µM; actives 19% (n = 2,300);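 active means mean activation across triplicates above the hit threshold derived in the original primary screen, cut at about 15% in these data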
Of the large screens only hits and unclear results are named; the others gave an inactive call (follow-up assays come after a bar, where shown); ! = not active in a repeat. Sampled rows, rich in hits. Any-hit rate of the full collection: about 2.7%.

O=C(CCNC(=O)c1ccc(Br)cc1)Nc1ncccc1O	none
CC1(c2nnc(-c3ccccc3)o2)CC(c2ccc([N+](=O)[O-])cc2)=NO1 (stereo unspecified)	none (no result: Hep lipid drop)
Cc1cccc(NS(=O)(=O)c2ccc(NC(=O)N3CCCCC3)cc2)c1	m5-HT2A agonist 14.8 | OPRM1 ag inactive | m5-HT2A ag conf inactive
CN1CCc2c(sc(/N=C/c3cc(C(C)(C)C)ccc3O)c2C#N)C1	m5-HT2A agonist 17 | OPRM1 ag inactive | m5-HT2A ag conf 62
COc1ccc(S(=O)(=O)N/N=C\c2ccccc2F)cc1	m5-HT2A agonist 14.7 | OPRM1 ag inactive | m5-HT2A ag conf inactive
Cc1nn(CC(=O)OCC(=O)NC(C)c2ccccc2)c(C)c1[N+](=O)[O-] (stereo unspecified)	none
CC(C(=O)Nc1cccc(S(=O)(=O)N2CCOCC2)c1)N1CCN(C/C=C/c2ccccc2)CC1 (stereo unspecified)	m5-HT2A agonist 17 | OPRM1 ag inactive | m5-HT2A ag conf 21
COc1cccc(CNC(=O)CN2C(=O)COc3ccc(S(=O)(=O)N4CCCCC4)cc32)c1	m5-HT2A agonist 16 | OPRM1 ag inactive | m5-HT2A ag conf inactive
COc1cccc(-c2cnc3c(NC(C)=O)cc(-c4ccncc4)cn23)c1	none (no result: Hep lipid drop, NTR1 agonist, PREPL inh)
Cc1ccc(O)c(NC(=O)c2cc3nc4c(c(C(F)(F)F)n3n2)CCc2ccccc2-4)c1	m5-HT2A agonist 16 (no result: Hep lipid drop) | OPRM1 ag inactive | m5-HT2A ag conf inactive
CN1CCN(S(=O)(=O)c2cccc(C(=O)Nc3cc(C(N)=O)cc(C(N)=O)c3)c2)CC1	m5-HT2A agonist 16 | OPRM1 ag inactive | m5-HT2A ag conf inactive
c1ccc(-c2csc(-c3ccncc3)n2)cc1	none
COc1ccc(OC)c(/C=C/C(=O)OCC(=O)NC2CCCCCCC2)c1	m5-HT2A agonist 16 (no result: Hep lipid drop) | OPRM1 ag inactive | m5-HT2A ag conf inactive
COc1ccc(CCNC(=O)CC(C)S(=O)(=O)c2ccc3c(c2)NC(=O)CO3)cc1OC (stereo unspecified)	m5-HT2A agonist 15 | OPRM1 ag inactive | m5-HT2A ag conf inactive
COc1ccc(C(=O)C(Sc2nnc(C)c(=O)[nH]2)c2ccc(OC)cc2)cc1 (stereo unspecified)	none
CN(C)C(=O)CCc1ccc2c3c([nH]c2c1)[C@]1(C)[C@@H](C(=O)N2CCOCC2)C[C@H](CC(=O)NCc2cccc(C(F)(F)F)c2)C(=O)N1CC3	m5-HT2A agonist 15.1 (no result: Hep lipid drop, PREPL inh) | OPRM1 ag inactive | m5-HT2A ag conf inactive
COCCNc1nc(-c2cc(-c3ccc(Cl)cc3)on2)cc(C(C)C)n1	m5-HT2A agonist 16 (no result: Hep lipid drop) | OPRM1 ag inactive | m5-HT2A ag conf inactive
COc1ccc(C(=O)Nc2ccc(Cl)cc2F)cc1S(=O)(=O)N1CCCC1	none (no result: Hep lipid drop)
CCn1cc(C(=O)NCc2ccco2)c(=O)c2ccc(C)nc21	none
COC(=O)C(C)Sc1nnc(Cc2cc(=O)[nH]c(=O)[nH]2)n1-c1cc(C)ccc1C (stereo unspecified)	m5-HT2A agonist 31 (no result: Hep lipid drop) | OPRM1 ag inactive | m5-HT2A ag conf inactive
Cc1ccc(C(=O)COc2ccccc2C(=O)Nc2ccccc2)cc1	none (no result: Hep lipid drop)
Oc1ccc(C2CNCCc3c2cc(O)c(O)c3Cl)cc1 (stereo unspecified)	m5-HT2A agonist 34! (no result: Hep lipid drop) | OPRM1 ag inactive | m5-HT2A ag conf 145
CC(C)c1ccc(S(=O)(=O)Nc2ccc(N3CCOCC3)cc2)cc1	none
O=c1ccn(C2CCCCC2)c(=O)[nH]1	none (no result: Hep lipid drop, NTR1 agonist, PREPL inh)
COc1ccc(-c2cc(C(=O)Nc3ccc(NC(C)=O)cc3)[nH]n2)c(C)c1	m5-HT2A agonist 20.8 (no result: Hep lipid drop, NTR1 agonist, PREPL inh) | OPRM1 ag inactive | m5-HT2A ag conf inactive
Cc1ccc(C)c(NC(=O)CSc2ncnc3nc[nH]c23)c1	none
COC(=O)c1ccc(NC(=O)COc2coc(CN3CCc4ccccc43)cc2=O)cc1	none (no result: Hep lipid drop)
CC1(C(=O)NS(=O)(=O)c2ccc(Cl)cc2)CCN1C(=O)C1(c2ccc(Cl)cc2)CC1 (stereo unspecified)	m5-HT2A agonist 15 (no result: Hep lipid drop, NTR1 agonist, PREPL inh) | OPRM1 ag inactive | m5-HT2A ag conf inactive
CN1CCN(CCc2cn3ncc(C#N)c3nc2-c2ccc(F)cc2)CC1	none
Cc1c(NC(=O)c2ccc(S(=O)(=O)N(C)C)cc2)cccc1-n1cnnn1	none (no result: Hep lipid drop)
O=C(OCc1ccc(Br)cc1)c1ccncc1	none
Cc1cccc(NC(=O)c2cc3c(=O)n4ccccc4nc3n(CC(C)C)c2=N)c1	m5-HT2A agonist 15 | OPRM1 ag inactive | m5-HT2A ag conf inactive
CC(=NC1CC1)c1c(-c2ccccc2)[nH]n(-c2nc3ccccc3s2)c1=O	m5-HT2A agonist 15 | OPRM1 ag inactive | m5-HT2A ag conf inactive
COC(=O)[C@]12CCCCC=C1N(Cc1cccc3ccccc13)C(=O)[C@H](CC(=O)NCc1cccc(C(F)(F)F)c1)C2	none (no result: Hep lipid drop, MC4R antagonist, MC4R barr agon, NTR1 agonist, PREPL inh)
COc1ccc(C(=O)NCC(=O)OCc2ccc(F)cc2)cc1	none
CC(C)(C)NC(=O)C(c1cc2ccccc2o1)n1c(=O)c(-c2cc3ccccc3[nH]2)nc2ccccc21 (stereo unspecified)	m5-HT2A agonist 31 (no result: Hep lipid drop, MC4R antagonist, MC4R barr agon, NTR1 agonist, PREPL inh) | OPRM1 ag inactive | m5-HT2A ag conf inactive
CCOc1ccc(CNC(=O)Cn2ccc3cc(S(=O)(=O)N4CCCC4)ccc32)cc1	none
Cc1ccc(C)c(N(C(=O)CCC(=O)Nc2cc(C)on2)C(C(=O)NC2CCCC2)c2ccco2)c1 (stereo unspecified)	m5-HT2A agonist 17 (no result: Hep lipid drop) | OPRM1 ag inactive | m5-HT2A ag conf inactive
COc1cc(-c2cnc3c(NC(C)=O)cc(-c4ccc(N5CCN(C)CC5)cc4)cn23)cc(OC)c1OC	none (no result: Hep lipid drop, NTR1 agonist, PREPL inh)
CN(C)c1nnnn1-c1ccccc1Oc1ncc(C(F)(F)F)cc1Cl	none
COc1ccc(C2=CC(=O)C[C@H](CN3C(=O)c4ccccc4C3=O)N(C(=O)OC(C)(C)C)O2)cc1	m5-HT2A agonist 14.9 (no result: Hep lipid drop, NTR1 agonist, PREPL inh) | OPRM1 ag inactive | m5-HT2A ag conf inactive
Cc1cccc(OCC(=O)Nc2nnc(S(=O)(=O)N3CCC(C)CC3)s2)c1	m5-HT2A agonist 16.8 | OPRM1 ag inactive | m5-HT2A ag conf inactive
O=C(Nc1cccc(S(=O)(=O)N2CCOCC2)c1)C(c1ccccc1)N1CCCCC1 (stereo unspecified)	none
CC(NC(=O)c1nn(C)c(=O)c2ccccc12)c1ccc(F)cc1 (stereo unspecified)	m5-HT2A agonist 14.6 | OPRM1 ag inactive | m5-HT2A ag conf inactive
CNCCNC[C@H](Cc1cccc2ccccc12)NCCc1ccccc1	none (no result: Hep lipid drop)
COc1ccc(CCN(Cc2cccs2)S(=O)(=O)c2ccc(S(=O)(=O)N3CCCCCC3)cc2)cc1OC	none
COc1ccc(C(=O)NCC2OCCc3ccccc32)cc1 (stereo unspecified)	none (no result: Hep lipid drop)
CCN(C(=O)CSc1nc2ccccc2o1)C1CCS(=O)(=O)C1 (stereo unspecified)	none (no result: Hep lipid drop)
